# Source: ChEMBL document CHEMBL1130286, “Nicotinamide derivatives as a new class of gastric H+/K(+)-ATPase inhibitors. 1. Synthesis and structure-activity relationships of N-substituted 2-(benzhydryl- and benzylsulfinyl)nicotinamides” (J Med Chem, 1997)
# The source made the active and inactive calls. The rule behind the calls is not given here.
# Experiments:
# [1] = t1/2 is the time taken for the conversion of nicotinamides to isothiazolopyridine at pH=5.0; assay type: ADME
# Outline: (§1)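 Compound from a 10 µM DMSO solution was diluted into 100 mM HCl (pH 1) or pH-adjusted McIlvaine buffer (pH 3-7) containing Triton. Mixtures were incubated at 37 °C for various times. Remaining compound was measured by reversed-phase C18 HPLC (CH₃CN/10 mM phosphate pH 7.0) with UV detection at 254 nm, and half-lives were determined from these time points.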
# [2] = species: Rattus norvegicus; assay: Inhibition of histamine induced gastric acid secretion in pylorus-ligated rats; assay type: functional; settings: Stomach
# Outline: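 Male Wistar rats (~200 g) were fasted 24 h with water allowed, 4-7 per group. Under urethane (1 g/kg) the pylorus was ligated, and drug or vehicle was given intraduodenally right after ligation. Histamine (30 mg/kg) was given sc 30 min later. After 3 h, gastric juice volume was measured and acid titrated to pH 7 with 0.01 N NaOH. Total acid output versus controls gave percent inhibition.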
# [3] = t1/2 is the time taken for the conversion of nicotinamides to isothiazolopyridine at pH=7.0; assay type: ADME; outline: as §1
# [4] = t1/2 is the time taken for the conversion of nicotinamides to isothiazolopyridine at pH=3.0; assay type: ADME; outline: as §1
# [5] = t1/2 is the time taken for the conversion of nicotinamides to isothiazolopyridine at pH=1.0; assay type: ADME; outline: as §1
# [6] = system: Rattus norvegicus; assay: Percent inhibition of histamine induced gastric acid secretion in pylorus-ligated rats at 100 mg/Kg intraduodenal dose; settings: Stomach
# [7] = species: Oryctolagus cuniculus; assay: Percent inhibition of [14C]aminopyrine (AP) accumulation stimulated by dibutyryl cyclic AMP in isolated rabbit parietal cells; assay type: functional
# Outline: (§2)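 Parietal cells were isolated from rabbit gastric tissue, and the cell-rich fraction (1-2 × 10⁷ cells/300 µL) was put in Earle's balanced salt solution. The medium held 5.6 kBq [¹⁴C]aminopyrine, 25 mM HEPES-NaOH pH 7.4, 0.2% BSA and test compound. Cells were stimulated with 1 mM dbcAMP at 37 °C for 30 min under 95% O₂/5% CO₂, then centrifuged, solubilized and scintillation-counted. Counts with 0.1 mM dinitrophenol were subtracted, and IC50 came from regression lines.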
# [8] = system: Rattus norvegicus; assay: Percent inhibition of histamine induced gastric acid secretion in pylorus-ligated rats at 100 mg/Kg […] dose; Not effective; assay type: functional, organism-based; settings: Stomach
# [9] = molecular target: Potassium-transporting ATPase (Sus scrofa, UniProt P19156); assay: Inhibition of porcine gastric H+/K+ ATPase; assay type: tissue-based, Stomach
# Sequence of Potassium-transporting ATPase (P18434 whole entry): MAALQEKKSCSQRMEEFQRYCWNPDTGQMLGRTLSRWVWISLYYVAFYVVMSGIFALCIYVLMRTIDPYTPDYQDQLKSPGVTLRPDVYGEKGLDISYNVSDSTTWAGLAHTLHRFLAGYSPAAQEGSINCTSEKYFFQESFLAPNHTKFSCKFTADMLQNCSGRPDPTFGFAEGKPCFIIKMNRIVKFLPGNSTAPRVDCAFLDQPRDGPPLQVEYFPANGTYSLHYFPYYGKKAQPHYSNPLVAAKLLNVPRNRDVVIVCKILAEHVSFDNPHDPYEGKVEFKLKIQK
# Sequence of Potassium-transporting ATPase (P19156 whole entry): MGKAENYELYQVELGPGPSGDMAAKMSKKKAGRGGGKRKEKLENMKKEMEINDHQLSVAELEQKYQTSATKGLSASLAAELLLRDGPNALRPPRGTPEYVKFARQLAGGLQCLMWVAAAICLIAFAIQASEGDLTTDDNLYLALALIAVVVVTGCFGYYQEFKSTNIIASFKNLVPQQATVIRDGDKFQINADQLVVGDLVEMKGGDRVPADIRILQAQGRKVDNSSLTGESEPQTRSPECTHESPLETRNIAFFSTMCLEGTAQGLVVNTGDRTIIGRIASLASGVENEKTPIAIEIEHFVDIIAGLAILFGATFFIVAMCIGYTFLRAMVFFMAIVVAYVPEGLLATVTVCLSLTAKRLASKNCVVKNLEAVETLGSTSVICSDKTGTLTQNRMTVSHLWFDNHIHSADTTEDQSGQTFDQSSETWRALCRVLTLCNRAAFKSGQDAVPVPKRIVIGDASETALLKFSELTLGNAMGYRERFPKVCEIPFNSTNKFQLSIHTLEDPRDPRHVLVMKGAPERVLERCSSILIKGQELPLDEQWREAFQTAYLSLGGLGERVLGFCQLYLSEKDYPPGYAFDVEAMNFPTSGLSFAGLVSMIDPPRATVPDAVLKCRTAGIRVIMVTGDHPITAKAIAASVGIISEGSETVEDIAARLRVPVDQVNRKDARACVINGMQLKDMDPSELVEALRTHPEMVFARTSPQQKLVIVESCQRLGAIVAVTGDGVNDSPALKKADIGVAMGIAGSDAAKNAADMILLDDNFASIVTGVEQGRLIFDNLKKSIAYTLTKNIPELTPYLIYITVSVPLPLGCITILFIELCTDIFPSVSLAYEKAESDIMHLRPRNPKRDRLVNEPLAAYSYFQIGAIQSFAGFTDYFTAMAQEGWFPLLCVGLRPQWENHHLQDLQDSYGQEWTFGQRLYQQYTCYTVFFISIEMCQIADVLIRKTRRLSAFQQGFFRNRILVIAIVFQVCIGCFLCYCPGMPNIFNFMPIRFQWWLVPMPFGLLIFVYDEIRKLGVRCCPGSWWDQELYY
# Outline: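 Porcine gastric microsomes (15 µg protein) were preincubated 30 min at 37 °C with compound in 50 mM Tris-HCl pH 7.4, 4 mM MgCl₂ and 5 µg/mL gramicidin, with or without 20 mM KCl. Reaction was started with 2 mM ATP (final) and run 20 min at 37 °C, then stopped with trichloroacetic acid. Released phosphate was measured by the Sanui method. Activity was the K⁺-dependent rate, with the K⁺-free rate subtracted.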
# [10] = molecular target: Potassium-transporting ATPase (Oryctolagus cuniculus); assay: Inhibition of [14C]aminopyrine (AP) accumulation stimulated by dibutyryl cyclic AMP in isolated rabbit parietal cells
# [11] = system: Potassium-transporting ATPase (Oryctolagus cuniculus); assay: Percent inhibition of [14C]aminopyrine (AP) accumulation in dibutyryl cAMP stimulated rbbit parietal cells at 10 uM
# [12] = species: Oryctolagus cuniculus; assay: Percent inhibition of [14C]aminopyrine (AP) accumulation stimulated by dibutyryl uM; Not effective; assay type: functional; outline: as §2
# [13] = species: Oryctolagus cuniculus; assay: Percent inhibition of [14C]aminopyrine (AP) accumulation stimulated by dibutyryl uM; assay type: functional; outline: as §2
# [14] = system: Rattus norvegicus; assay: Percent inhibition of histamine induced gastric acid secretion in pylorus-ligated rats at 100 mg/Kg intraduodenal dose; Not effective; settings: Stomach
# [15] = system: Rattus norvegicus; assay: Percent inhibition of histamine induced gastric acid secretion in pylorus-ligated rats at 10 mg/Kg intraduodenal dose; settings: Stomach
# [16] = system: Rattus norvegicus; assay: Percent inhibition of histamine induced gastric acid secretion in pylorus-ligated rats at 3 mg/Kg intraduodenal dose; settings: Stomach
smiles,measurement,setting,value
COc1ccc2[nH]c([S+]([O-])Cc3ncc(C)c(OC)c3C)nc2c1 (stereo not given) [OMEPRAZOLE],half-life,[1],19.2 min
same,ED50,[2],4.1 mg/kg
same,half-life,[3],10.5 h
COc1ccnc(C[S+]([O-])c2nc3ccc(OC(F)F)cc3[nH]2)c1OC (stereo not given) [PANTOPRAZOLE],half-life,[1],70.2 min
same,half-life,[3],23.1 h
COCOc1cc(OC)ccc1C[S+]([O-])c1ncccc1C(=O)Nc1ccncc1 (stereo not given),half-life,[4],8.25 h
same,half-life,[5],< 1.2 min
same,inhibition in vivo at 100 mg/kg,[6],37.7%
same,IC50,[7],2200 nM
O=C(NC1CCN(Cc2ccccc2)CC1)c1cccnc1[S+]([O-])C(c1ccccc1)c1ccccc1 (stereo not given),inhibition,[8],inactive
O=c1c2cccnc2sn1-c1ccccc1,IC50,[9],190 nM
CCOc1ccc(C[S+]([O-])c2ncccc2C(=O)Nc2ccncc2)c(OCC)c1 (stereo not given),half-life,[4],0.49 h
same,half-life,[5],< 1.2 min
same,IC50,[10],400 nM
same,IC50,[9],> 100000 nM
same,ED50,[2],11.2 mg/kg
CC(C)Cn1sc2ncccc2c1=O,IC50,[9],530 nM
O=C(Nc1ccccc1)c1cccnc1[S+]([O-])C(c1ccccc1)c1ccccc1 (stereo not given),inhibition,[11],5%
COc1ccc(C[S+]([O-])c2ncccc2C(=O)Nc2ccncc2)cc1 (stereo not given),half-life,[5],128 min
same,inhibition in vivo at 100 mg/kg,[6],44.4%
same,inhibition,[11],33.1%
COc1ncccc1NC(=O)c1cccnc1[S+]([O-])C(c1ccccc1)c1ccccc1 (stereo not given),inhibition,[12],inactive
O=C(Nc1ccncc1)c1cccnc1[S+]([O-])C(c1ccccc1)c1ccccc1 (stereo not given),inhibition in vivo at 100 mg/kg,[6],30.2%
same,inhibition,[11],55%
O=C(Nc1c2ccccc2nc2ccccc12)c1cccnc1[S+]([O-])C(c1ccccc1)c1ccccc1 (stereo not given),inhibition,[11],47.6%
COc1cc(OC)c(C[S+]([O-])c2ncccc2C(=O)Nc2ccncc2)cc1Br (stereo not given),half-life,[4],28.8 h
same,half-life,[5],4.2 min
same,IC50,[10],1900 nM
same,inhibition in vivo at 100 mg/kg,[6],34.8%
O=C(Nc1ccccn1)c1cccnc1[S+]([O-])C(c1ccccc1)c1ccccc1 (stereo not given),Inhibition,[13],8%
O=C(Nc1ncccn1)c1cccnc1[S+]([O-])C(c1ccccc1)c1ccccc1 (stereo not given),inhibition,[12],inactive
COc1ccc(C[S+]([O-])c2ncccc2C(=O)Nc2ccncc2)c(OC)c1OC (stereo not given),half-life,[4],116 h
same,half-life,[5],27 min
same,inhibition,[11],19.6%
Cc1ccc(C(c2ccc(C)cc2)[S+]([O-])c2ncccc2C(=O)Nc2cccc3ncccc23)cc1 (stereo not given),inhibition in vivo at 100 mg/kg,[6],30.4%
same,inhibition,[11],74.1%
Cc1ccc2cccc(NC(=O)c3cccnc3[S+]([O-])C(c3ccccc3)c3ccccc3)c2n1 (stereo not given),inhibition,[11],24.4%
CN(C)CCc1ccc(NC(=O)c2cccnc2[S+]([O-])C(c2ccccc2)c2ccccc2)cc1 (stereo not given),inhibition,[11],93.5%
same,Inhibition,[13],7.4%
CC(C)CNC(=O)c1cccnc1[S+]([O-])C(c1ccccc1)c1ccccc1 (stereo not given),inhibition,[11],1.3%
COc1cc(OC)c(C[S+]([O-])c2ncccc2C(=O)Nc2ccncc2)c(OC)c1 (stereo not given),half-life,[4],< 0.03 h
same,half-life,[5],< 1.2 min
same,IC50,[10],1200 nM
same,IC50,[9],7300 nM
same,half-life,[1],17.4 min
same,ED50,[2],6.8 mg/kg
CCOc1cc(OC)ccc1C[S+]([O-])c1ncccc1C(=O)Nc1ccncc1 (stereo not given),half-life,[4],0.71 h
same,half-life,[5],< 1.2 min
same,IC50,[10],450 nM
same,IC50,[9],> 100000 nM
same,ED50,[2],19 mg/kg
O=C(Nc1cnccn1)c1cccnc1[S+]([O-])C(c1ccccc1)c1ccccc1 (stereo not given),inhibition,[12],inactive
COc1cc(C[S+]([O-])c2ncccc2C(=O)Nc2ccncc2)cc(OC)c1OC (stereo not given),half-life,[5],462 min
same,inhibition,[11],11.3%
O=C(Nc1nccs1)c1cccnc1[S+]([O-])C(c1ccccc1)c1ccccc1 (stereo not given),inhibition,[11],14.7%
COc1cc(C)c(C[S+]([O-])c2ncccc2C(=O)Nc2ccncc2)c(OC)c1 (stereo not given),half-life,[4],0.09 h
same,half-life,[5],< 1.2 min
same,IC50,[10],460 nM
same,IC50,[9],> 100000 nM
same,half-life,[1],257 min
same,ED50,[2],5.7 mg/kg
Cc1ccc(C(c2ccc(C)cc2)[S+]([O-])c2ncccc2C(=O)Nc2ccncc2)cc1 (stereo not given),IC50,[10],1500 nM
same,inhibition in vivo at 100 mg/kg,[6],48.1%
O=C(Nc1cccnc1)c1cccnc1[S+]([O-])C(c1ccccc1)c1ccccc1 (stereo not given),inhibition,[14],inactive
same,inhibition,[11],43.7%
O=c1c2cccnc2sn1-c1ccncc1,IC50,[9],220 nM
COc1cc(OC)c(OC)cc1C[S+]([O-])c1ncccc1C(=O)Nc1ccncc1 (stereo not given),half-life,[4],0.14 h
same,half-life,[5],< 1.2 min
same,IC50,[9],> 100000 nM
same,inhibition in vivo at 100 mg/kg,[6],21.7%
same,inhibition,[11],32.5%
COc1ccc(C[S+]([O-])c2ncccc2C(=O)Nc2ccncc2)c(OC)c1 (stereo not given),half-life,[4],0.84 h
same,half-life,[5],< 1.2 min
same,IC50,[10],590 nM
same,IC50,[9],> 100000 nM
same,half-life,[1],2310 min
same,ED50,[2],4.2 mg/kg
same,half-life,[3],> 100 h
O=C(Nc1ccc2ncccc2c1)c1cccnc1[S+]([O-])C(c1ccccc1)c1ccccc1 (stereo not given),inhibition in vivo at 100 mg/kg,[6],21.7%
same,inhibition,[11],61.8%
Cc1cc(C)c2ccc(NC(=O)c3cccnc3[S+]([O-])C(c3ccccc3)c3ccccc3)nc2n1 (stereo not given),inhibition,[14],inactive
same,inhibition,[11],68.6%
COc1cccc(OC)c1C[S+]([O-])c1ncccc1C(=O)Nc1ccncc1 (stereo not given),half-life,[4],38.5 h
same,half-life,[5],39.6 min
same,IC50,[10],26000 nM
same,IC50,[9],> 100000 nM
same,inhibition in vivo at 100 mg/kg,[6],60.7%
same,inhibition in vivo at 10 mg/kg,[15],12.7%
COc1ccc(C[S+]([O-])c2ncccc2C(=O)Nc2ccncc2)c(OC)c1C (stereo not given),half-life,[4],11.6 h
same,half-life,[5],7.2 min
same,IC50,[10],16600 nM
same,IC50,[9],> 100000 nM
O=C(Nc1cccc2ccccc12)c1cccnc1[S+]([O-])C(c1ccccc1)c1ccccc1 (stereo not given),inhibition,[12],inactive
COc1ccc(C[S+]([O-])c2ncccc2C(=O)Nc2ccncc2)c(OCCF)c1 (stereo not given),half-life,[4],3.3 h
same,half-life,[5],< 1.2 min
same,IC50,[10],1700 nM
same,IC50,[9],> 100000 nM
same,ED50,[2],8.1 mg/kg
CN(C)c1ccc(NC(=O)c2cccnc2[S+]([O-])C(c2ccccc2)c2ccccc2)cc1 (stereo not given),inhibition,[11],58.3%
COc1ccc(C[S+]([O-])c2ncccc2C(=O)Nc2ccncc2)c(OCCO)c1 (stereo not given),half-life,[4],1.78 h
same,half-life,[5],< 1.2 min
same,IC50,[10],59000 nM
Nc1ccc(NC(=O)c2cccnc2[S+]([O-])C(c2ccccc2)c2ccccc2)cc1 (stereo not given),inhibition,[11],57.4%
Cc1c(OCC(F)(F)F)ccnc1C[S+]([O-])c1nc2ccccc2[nH]1 (stereo not given) [LANSOPRAZOLE],half-life,[1],16.8 min
same,half-life,[3],6.08 h
COCOCCOc1cc(OC)ccc1C[S+]([O-])c1ncccc1C(=O)Nc1ccncc1 (stereo not given),half-life,[4],2.75 h
same,half-life,[5],< 1.2 min
same,inhibition in vivo at 3 mg/kg,[16],14.4%
same,IC50,[7],2000 nM
same,inhibition in vivo at 10 mg/kg,[15],76.6%
